Measurements: ChEMBL document CHEMBL1129661, “The chemistry of Pseudomonic acid. 15. Synthesis and antibacterial activity of a series of 5-alkyl, 5-alkenyl, and 5-heterosubstituted oxazoles” (1996)
Converted amounts (≈) assume the structure as drawn.

Key:
Haemophilus influenzae [1] = assay: Minimal inhibitory concentration against Haemophilus influenzae Q1; type: functional
How it was run: (§1)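 Agar dilution method. Each plate was spot-inoculated with 1 µL spots, about 10^6 CFU per spot. Plates were incubated 18-24 h at 37 °C.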

Moraxella catarrhalis [2] = assay: Minimal inhibitory concentration of compound against Moraxella catarrhalis 1502; type: functional; how it was run: as §1
Streptococcus pneumoniae [3] = assay: Minimal inhibitory concentration against Streptococcus pneumoniae PU7; type: functional; how it was run: as §1
Streptococcus pyogenes [4] = assay: Minimal inhibitory concentration against Streptococcus pyogenes CN10; type: functional; how it was run: as §1
Staphylococcus aureus [5] = assay: Minimal inhibitory concentration against Staphylococcus aureus Oxford NCTC 6571; type: functional; how it was run: as §1
Haemophilus influenzae [6] = assay: Minimal inhibitory concentration against Haemophilus influenzae H128; type: functional; how it was run: as §1
Streptococcus pneumoniae [7] = assay: Minimal inhibitory concentration of compound against Streptococcus pneumoniae PU7; No bacterial growth; type: functional, organism-based; how it was run: as §1
Moraxella catarrhalis [8] = assay: Minimal inhibitory concentration of compound against Moraxella catarrhalis 1502; No bacterial growth; type: functional, organism-based; how it was run: as §1
Moraxella catarrhalis [9] = assay: Minimal inhibitory concentration of compound against Moraxella catarrhalis H; type: functional; how it was run: as §1
Haemophilus influenzae [10] = assay: Minimal inhibitory concentration against Haemophilus influenzae WY21; type: functional; how it was run: as §1
Streptococcus pyogenes [11] = assay: Minimal inhibitory concentration of compound against Streptococcus pyogenes BCA; type: functional; how it was run: as §1
Streptococcus pneumoniae [12] = assay: Minimal inhibitory concentration of compound against Streptococcus pneumoniae 1629; type: functional; how it was run: as §1
Staphylococcus aureus [13] = assay: Minimal inhibitory concentration of compound against Staphylococcus aureus Russell; type: functional; how it was run: as §1

SMILES | MIC (Haemophilus influenzae [1]) [µg/mL] | MIC (Moraxella catarrhalis [2]) [µg/mL] | MIC (Streptococcus pneumoniae [3]) [µg/mL] | MIC (Streptococcus pyogenes [4]) [µg/mL] | MIC (Staphylococcus aureus [5]) [µg/mL] | MIC (Haemophilus influenzae [6]) [µg/mL] | MIC (Streptococcus pneumoniae [7]) | MIC (Moraxella catarrhalis [8]) | MIC (Moraxella catarrhalis [9]) [µg/mL] | MIC (Haemophilus influenzae [10]) [µg/mL] | MIC (Streptococcus pyogenes [11]) [µg/mL] | MIC (Streptococcus pneumoniae [12]) [µg/mL] | MIC (Staphylococcus aureus [13]) [µg/mL]
C/C(=C\c1ncc(/C=C/C(=O)[O-])o1)C[C@@H]1OC[C@H](C[C@@H]2O[C@H]2[C@@H](C)[C@H](C)O)[C@@H](O)[C@H]1O.[Na+] | 16 | 16 | 64 | 64 | 64 |  |  |  |  |  |  |  | 
C/C(=C\c1ncc(N(C)c2ccccc2)o1)C[C@@H]1OC[C@H](C[C@@H]2O[C@H]2[C@@H](C)[C@H](C)O)[C@@H](O)[C@H]1O |  | 32 (≈ 67.7 µM) | 32 (≈ 67.7 µM) | 16 (≈ 33.9 µM) | 16 (≈ 33.9 µM) | 16 (≈ 33.9 µM) |  |  |  |  |  |  | 
C/C(=C\c1ncc(CO)o1)C[C@@H]1OC[C@H](C[C@@H]2O[C@H]2[C@@H](C)[C@H](C)O)[C@@H](O)[C@H]1O | 2 (≈ 5.03 µM) | 8 (≈ 20.1 µM) |  | 32 (≈ 80.5 µM) | 32 (≈ 80.5 µM) |  | No growth |  |  |  |  |  | 
C/C(=C\c1ncc(Oc2ccccc2)o1)C[C@@H]1OC[C@H](C[C@@H]2O[C@H]2[C@@H](C)[C@H](C)O)[C@@H](O)[C@H]1O |  | 16 (≈ 34.8 µM) | 16 (≈ 34.8 µM) | 8 (≈ 17.4 µM) | 8 (≈ 17.4 µM) | 8 (≈ 17.4 µM) |  |  |  |  |  |  | 
C/C(=C\c1ncc(C=O)o1)C[C@@H]1OC[C@H](C[C@@H]2O[C@H]2[C@@H](C)[C@H](C)O)[C@@H](O)[C@H]1O | 4 (≈ 10.1 µM) | 8 (≈ 20.2 µM) | 64 (≈ 162 µM) | 16 (≈ 40.5 µM) | 2 (≈ 5.06 µM) |  |  |  |  |  |  |  | 
C/C(=C\c1ncc(CCCCCCCCC(=O)[O-])o1)C[C@@H]1OC[C@H](C[C@@H]2O[C@H]2[C@@H](C)[C@H](C)O)[C@@H](O)[C@H]1O.[Na+] | 4 | 8 | 4 | 1 | 4 |  |  |  |  |  |  |  | 
COC(=O)c1nc(/C=C(\C)C[C@@H]2OC[C@H](C[C@@H]3O[C@H]3[C@@H](C)[C@H](C)O)[C@@H](O)[C@H]2O)oc1N1CCCCC1 | 2 (≈ 3.93 µM) |  | 32 (≈ 62.9 µM) | 128 (≈ 252 µM) | 16 (≈ 31.5 µM) |  |  | No growth |  |  |  |  | 
CC[S+]([O-])c1cnc(/C=C(\C)C[C@@H]2OC[C@H](C[C@@H]3O[C@H]3[C@@H](C)[C@H](C)O)[C@@H](O)[C@H]2O)o1 (stereo partly drawn) | 0.13 (≈ 0.293 µM) |  | 4 (≈ 9.02 µM) | 8 (≈ 18 µM) | 8 (≈ 18 µM) |  |  |  | 16 (≈ 36.1 µM) |  |  |  | 
C/C(=C\c1ncc(C(=O)[O-])o1)C[C@@H]1OC[C@H](C[C@@H]2O[C@H]2[C@@H](C)[C@H](C)O)[C@@H](O)[C@H]1O.[Na+] | > 128 | > 128 | > 128 | > 128 | > 128 |  |  |  |  |  |  |  | 
COC(=O)CCCCCCCCc1cnc(/C=C(\C)C[C@@H]2OC[C@H](C[C@@H]3O[C@H]3[C@@H](C)[C@H](C)O)[C@@H](O)[C@H]2O)o1 | 4 (≈ 7.44 µM) | 64 (≈ 119 µM) | 8 (≈ 14.9 µM) | 4 (≈ 7.44 µM) | 4 (≈ 7.44 µM) |  |  |  |  |  |  |  | 
CCCCc1cnc(/C=C(\C)C[C@@H]2OC[C@H](C[C@@H]3O[C@H]3[C@@H](C)[C@H](C)O)[C@@H](O)[C@H]2O)o1 | 1 (≈ 2.36 µM) | 4 (≈ 9.44 µM) | 4 (≈ 9.44 µM) | 0.5 (≈ 1.18 µM) | 1 (≈ 2.36 µM) |  |  |  |  |  |  |  | 
C/C(=C\C(=O)OCCCCCCCCC(=O)O)C[C@@H]1OC[C@H](C[C@@H]2O[C@H]2[C@@H](C)[C@H](C)O)[C@@H](O)[C@H]1O [MUPIROCIN] | 0.03 (≈ 0.0599 µM) | 0.25 (≈ 0.499 µM) | 0.25 (≈ 0.499 µM) | 0.13 (≈ 0.26 µM) | 0.25 (≈ 0.499 µM) |  |  |  |  |  |  |  | 
COC(=O)CCCc1cnc(/C=C(\C)C[C@@H]2OC[C@H](C[C@@H]3O[C@H]3[C@@H](C)[C@H](C)O)[C@@H](O)[C@H]2O)o1 |  | 2 (≈ 4.28 µM) | 4 (≈ 8.56 µM) | 0.5 (≈ 1.07 µM) | 1 (≈ 2.14 µM) |  |  |  |  | 1 (≈ 2.14 µM) |  |  | 
COC(=O)/C=C/c1cnc(/C=C(\C)C[C@@H]2OC[C@H](C[C@@H]3O[C@H]3[C@@H](C)[C@H](C)O)[C@@H](O)[C@H]2O)o1 | 0.5 (≈ 1.11 µM) |  | 1 (≈ 2.21 µM) |  | 2 (≈ 4.43 µM) |  |  |  |  |  | 4 (≈ 8.86 µM) |  | 
C/C(=C\c1ncco1)C[C@@H]1OC[C@H](C[C@@H]2O[C@H]2[C@@H](C)[C@H](C)O)[C@@H](O)[C@H]1O | 2 (≈ 5.44 µM) | 4 (≈ 10.9 µM) |  | 32 (≈ 87.1 µM) | 16 (≈ 43.5 µM) |  |  |  |  |  |  | 128 (≈ 348 µM) | 
COC(=O)c1cnc(/C=C(\C)C[C@@H]2OC[C@H](C[C@@H]3O[C@H]3[C@@H](C)[C@H](C)O)[C@@H](O)[C@H]2O)o1 | 1 (≈ 2.35 µM) | 8 (≈ 18.8 µM) | 8 (≈ 18.8 µM) | 8 (≈ 18.8 µM) | 4 (≈ 9.4 µM) |  |  |  |  |  |  |  | 
C/C(=C\c1ncc(N2CCCCC2)o1)C[C@@H]1OC[C@H](C[C@@H]2O[C@H]2[C@@H](C)[C@H](C)O)[C@@H](O)[C@H]1O | 0.5 (≈ 1.11 µM) |  | 8 (≈ 17.8 µM) | 4 (≈ 8.88 µM) | 8 (≈ 17.8 µM) |  |  |  | 8 (≈ 17.8 µM) |  |  |  | 
COC(=O)/C=C\c1cnc(/C=C(\C)C[C@@H]2OC[C@H](C[C@@H]3O[C@H]3[C@@H](C)[C@H](C)O)[C@@H](O)[C@H]2O)o1 |  | 8 (≈ 17.7 µM) | 16 (≈ 35.4 µM) | 16 (≈ 35.4 µM) | 8 (≈ 17.7 µM) |  |  |  |  | 0.25 (≈ 0.554 µM) |  |  | 
C/C(=C\c1ncc(Sc2ccccc2)o1)C[C@@H]1OC[C@H](C[C@@H]2O[C@H]2[C@@H](C)[C@H](C)O)[C@@H](O)[C@H]1O | 8 (≈ 16.8 µM) | 8 (≈ 16.8 µM) | 32 (≈ 67.3 µM) | 4 (≈ 8.41 µM) |  |  |  |  |  |  |  |  | 16 (≈ 33.6 µM)
CCOc1cnc(/C=C(\C)C[C@@H]2OC[C@H](C[C@@H]3O[C@H]3[C@@H](C)[C@H](C)O)[C@@H](O)[C@H]2O)o1 | 0.5 (≈ 1.22 µM) | 4 (≈ 9.72 µM) | 2 (≈ 4.86 µM) | 2 (≈ 4.86 µM) | 2 (≈ 4.86 µM) |  |  |  |  |  |  |  | 
COC(=O)c1nc(/C=C(\C)C[C@@H]2OC[C@H](C[C@@H]3O[C@H]3[C@@H](C)[C@H](C)O)[C@@H](O)[C@H]2O)oc1OC | 128 (≈ 281 µM) | > 128 | > 128 | > 128 | > 128 |  |  |  |  |  |  |  | 
CCSc1cnc(/C=C(\C)C[C@@H]2OC[C@H](C[C@@H]3O[C@H]3[C@@H](C)[C@H](C)O)[C@@H](O)[C@H]2O)o1 | 1 (≈ 2.34 µM) | 8 (≈ 18.7 µM) | 8 (≈ 18.7 µM) | 4 (≈ 9.36 µM) | 8 (≈ 18.7 µM) |  |  |  |  |  |  |  | 
C/C(=C\c1ncc(C2SCCCS2)o1)C[C@@H]1OC[C@H](C[C@@H]2O[C@H]2[C@@H](C)[C@H](C)O)[C@@H](O)[C@H]1O | 1 (≈ 2.06 µM) | 0.5 (≈ 1.03 µM) | 4 (≈ 8.24 µM) | 1 (≈ 2.06 µM) | 1 (≈ 2.06 µM) |  |  |  |  |  |  |  | 
CCc1cnc(/C=C(\C)C[C@@H]2OC[C@H](C[C@@H]3O[C@H]3[C@@H](C)[C@H](C)O)[C@@H](O)[C@H]2O)o1 | 2 (≈ 5.06 µM) | 16 (≈ 40.5 µM) | 16 (≈ 40.5 µM) |  | 2 (≈ 5.06 µM) |  |  |  |  |  |  |  | 
C/C(=C\c1ncc(CCCC(=O)[O-])o1)C[C@@H]1OC[C@H](C[C@@H]2O[C@H]2[C@@H](C)[C@H](C)O)[C@@H](O)[C@H]1O.[Na+] |  | 32 | 64 | 64 | 32 |  |  |  |  | 8 |  |  | 
C/C(=C\c1ncc([S+]([O-])c2ccccc2)o1)C[C@@H]1OC[C@H](C[C@@H]2O[C@H]2[C@@H](C)[C@H](C)O)[C@@H](O)[C@H]1O (stereo partly drawn) | 2 (≈ 4.07 µM) | 16 (≈ 32.5 µM) | 16 (≈ 32.5 µM) | 4 (≈ 8.14 µM) | 16 (≈ 32.5 µM) |  |  |  |  |  |  |  | 
CCOC(=O)Oc1cnc(/C=C(\C)C[C@@H]2OC[C@H](C[C@@H]3O[C@H]3[C@@H](C)[C@H](C)O)[C@@H](O)[C@H]2O)o1 | 32 (≈ 70.3 µM) | 32 (≈ 70.3 µM) | > 128 | > 128 | > 128 |  |  |  |  |  |  |  | 
